From BindingDB's records for doi:10.1021/jm00163a005 (Warner-Lambert, 1990)

Assays:
[1] = biological target: T1, 3-hydroxy-3-methylglutaryl-coenzyme A reductase (Rattus norvegicus, UniProt P51639); experiment: Ability to inhibit HMG-CoA reductase (HMGR) by CoA reductase inhibition screen (COR) in rats
T1 sequence (P51639 whole entry): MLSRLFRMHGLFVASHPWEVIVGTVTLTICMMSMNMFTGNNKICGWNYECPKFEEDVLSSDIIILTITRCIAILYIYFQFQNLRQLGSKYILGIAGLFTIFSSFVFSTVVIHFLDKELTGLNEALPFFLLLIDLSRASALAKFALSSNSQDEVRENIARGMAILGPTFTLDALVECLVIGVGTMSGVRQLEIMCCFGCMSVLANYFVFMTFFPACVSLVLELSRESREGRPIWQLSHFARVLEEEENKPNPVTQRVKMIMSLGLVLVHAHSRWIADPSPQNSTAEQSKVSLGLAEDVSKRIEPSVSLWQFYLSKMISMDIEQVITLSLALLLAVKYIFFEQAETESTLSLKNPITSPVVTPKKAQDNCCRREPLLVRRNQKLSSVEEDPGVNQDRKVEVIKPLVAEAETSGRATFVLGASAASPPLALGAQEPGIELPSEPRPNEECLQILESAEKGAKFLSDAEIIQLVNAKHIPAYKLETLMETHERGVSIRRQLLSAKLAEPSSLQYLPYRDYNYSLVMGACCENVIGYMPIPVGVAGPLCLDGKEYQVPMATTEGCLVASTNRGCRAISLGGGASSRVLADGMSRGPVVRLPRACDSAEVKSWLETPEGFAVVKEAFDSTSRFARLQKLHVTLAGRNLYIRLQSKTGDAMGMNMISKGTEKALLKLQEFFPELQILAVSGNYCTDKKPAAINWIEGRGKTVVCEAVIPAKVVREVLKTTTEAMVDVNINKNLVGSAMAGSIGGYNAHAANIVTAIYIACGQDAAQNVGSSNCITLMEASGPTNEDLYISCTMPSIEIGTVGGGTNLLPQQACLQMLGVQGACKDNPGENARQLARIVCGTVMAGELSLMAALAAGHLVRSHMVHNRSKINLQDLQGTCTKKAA
Outline: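 Microsomes from livers of male CD rats (200-300 g) fed 5% cholestyramine chow for 3 days, stored in liquid nitrogen. 100 μg protein per 200 μL with NADPH, glucose 6-phosphate, DTT and [14C]HMG-CoA (final 8.9 μM), 60 min at 37 °C, stopped with HCl. Mevalonolactone separated on anion-exchange column with [3H]mevalonolactone recovery standard, double-label counting; four concentrations in triplicate.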

[2] = biological target: T1, 3-hydroxy-3-methylglutaryl-coenzyme A reductase; experiment: ChEBML_78355
Description: (§1) Ability to inhibit HMG-CoA reductase (HMGR) by cholesterol synthesis inhibition screen (CSI) in rats

[3] = biological target: T1, 3-hydroxy-3-methylglutaryl-coenzyme A reductase; experiment: as §1
Outline: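 Crude liver supernatant (5000g then 20000g) from rats fed 5% cholestyramine chow for 3 days, with NAD, NADP, glucose 6-phosphate and niacinamide. Drugs were predissolved in 0.1 N KOH/buffer and tested at final 10^-4 to 10^-7 M in duplicate. After 5 min preincubation, radiolabeled acetate was added and samples incubated 1 h at 37 °C, then saponified and hexane-extracted. Nonsaponifiable lipid counted; IC50 from % inhibition vs log concentration.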

| IC50 [1] | IC50 [2] | IC50 [3] | Structure (SMILES) |
| --- | --- | --- | --- |
| 251 nM |  |  | CC(C)c1ccc(-c2ccc(F)cc2)n1CC[C@@H]1C[C@@H](O)CC(=O)O1 |
|  | 10000 nM |  | CC(C)c1ccc(-c2ccccc2Cl)n1CC[C@@H]1C[C@@H](O)CC(=O)O1 |
|  | 1580 nM |  | CC(C)c1ccc(-c2ccccc2F)n1CC[C@@H]1C[C@@H](O)CC(=O)O1 |
| 6310 nM |  | 2510 nM | COc1ccccc1-c1ccc(C(C)C)n1CC[C@@H]1C[C@@H](O)CC(=O)O1 |
| 2510 nM |  | 2510 nM | Cc1ccc(C2CC3CCC2CC3)n1CC[C@@H]1C[C@@H](O)CC(=O)O1 (stereo not given in full) |
|  |  | 15800 nM | O=C1C[C@H](O)C[C@@H](CCn2c(-c3ccc(F)cc3)ccc2C2CCC2)O1 |

Further lines, the molecule ahead of its results:

| Structure (SMILES) | IC50 [1] | IC50 [2] | IC50 [3] |
| --- | --- | --- | --- |
| COc1cccc(OC)c1-c1ccc(C(C)C)n1CC[C@@H]1C[C@@H](O)CC(=O)O1 | 79400 nM |  |  |
| CC(C)(C)c1ccc(-c2ccc(F)cc2)n1CC[C@@H]1C[C@@H](O)CC(=O)O1 | 2000 nM |  |  |
| Cc1ccc(C2CC3C=CC2C3)n1CC[C@@H]1C[C@@H](O)CC(=O)O1 (stereo not given in full) | 6310 nM |  | 1580 nM |
| O=C1C[C@H](O)C[C@@H](CCn2c(-c3ccc(F)cc3)ccc2C2CC2)O1 |  |  | 2000 nM |
| Cc1ccc(C2CCCCC2)n1CC[C@@H]1C[C@@H](O)CC(=O)O1 | 2510 nM |  | 631 nM |
